Bioassay records from PubChem BioAssay.
FGF22 binding: shifts melting point of recombinant human FGF22. AID 651658. recombinant FGF22 thermal shift, SYPRO orange fluorescence; percent of sucrose octasulfate shift, DMSO zero. activity (Tm shift, normalised), % at 9.99 µM. Q9HCT0. 1.5% of 340,000 active;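 active = mean Tm shift, scaled 0 neutral to 100 positive control, at about 1.3% or above, every replicate too, limit read from the data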
Target sequence (Q9HCT0 whole entry, looked up): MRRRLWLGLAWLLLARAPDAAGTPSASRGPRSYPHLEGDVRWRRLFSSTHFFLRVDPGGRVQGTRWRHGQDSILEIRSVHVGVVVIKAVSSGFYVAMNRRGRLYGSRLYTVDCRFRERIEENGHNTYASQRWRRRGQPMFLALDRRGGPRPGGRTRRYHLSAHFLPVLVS
FN deposition inh: fibronectin deposition inhibition; AH1F fibroblasts, Alexa488-fibronectin deposition fluorescence, overnight; inhibition, % at 12.6 µM; 0.086% of 350,000 active; AID 743247;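 active = mean inhibition across replicates of 30% or more, regardless of how many single replicates reach that level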;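 also: positive control wells lacked labelled fibronectin entirely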
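Test system: AH1F fibroblast monolayer depositing Alexa488-labelled fibronectin into matrix. Input: 10000 cells per well. Technique: fluorescence, ex 485 nm, em 525 nm. Buffer or medium: DMEM plus 2% serum, read in PBS. Timing: 1 h cell adhesion before compound, then overnight fibronectin incubation. Compound: single dose, pinned. Read-out basis: inhibition from reduced deposited-fibronectin fluorescence.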
PGC1a acetyl inh: lowers PGC1a acetylation signal in U2OS cells; AlphaScreen anti-acetyl-lysine; with virally co-expressed GCN5 acetyltransferase; inhibition, % at 15.6 µM; 0.17% of 350,000 active; AID 651687;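 active = every replicate shows inhibition of at least 40%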;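 also: 0% = neutral control wells and 100% = positive control wells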
SIRT5 inh: inhibitors of human sirtuin-5 desuccinylase. Q9NXA8. Purified SirT5, succinyl-peptide AMC, trypsin-coupled fluorescence. inhibition, % at 15 µM. 1.1% of 330,000 active. AID 652115; in the data active = inhibition above about 15%
Target sequence (Q9NXA8 whole entry, looked up): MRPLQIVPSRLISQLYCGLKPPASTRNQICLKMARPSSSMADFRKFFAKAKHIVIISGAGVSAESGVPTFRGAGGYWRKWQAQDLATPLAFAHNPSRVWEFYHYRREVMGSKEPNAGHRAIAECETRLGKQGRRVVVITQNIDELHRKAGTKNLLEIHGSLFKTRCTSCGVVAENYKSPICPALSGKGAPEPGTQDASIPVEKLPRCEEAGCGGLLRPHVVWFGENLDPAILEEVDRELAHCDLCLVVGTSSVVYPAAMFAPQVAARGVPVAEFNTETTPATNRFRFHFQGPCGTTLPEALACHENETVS
ERAP1 inh: ERAP1 (human) enzyme inhibition; Q9NZ08; recombinant ERAP1, Leu-AMC fluorescence, 60 min; inhibition, % at 10.7 µM; 0.15% of 340,000 active;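 active = mean replicate inhibition of at least 30%, or all replicates individually reaching that 30% level; inactive = mean below 30% and not every replicate reaching it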;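 also: 0% = neutral control wells and 100% = L-leucinethiol positive control wells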
Starred values were filed as active, the others as inactive; nt = no result shown. Rows were chosen to be rich in hits. Some 2.2% of all compounds tested hit in one or more screens of this group.

SMILES	FGF22 binding	FN deposition inh	PGC1a acetyl inh	SIRT5 inh	ERAP1 inh
C[C@H]1CN([C@@H](C)CO)C(=O)c2cc(C3=CCCC3)cnc2O[C@H]1CN(C)C(=O)C1CC1	nt	nt	1	nt	nt
CN(C)CCN(Cc1cc2cc3c(cc2[nH]c1=O)OCO3)C(=S)NCc1ccco1	43*	-2	0	-7	-7
CC(C)(C)Cc1nnc(NC(=O)Cc2ccc([N+](=O)[O-])cc2)s1	nt	1	3	nt	nt
COc1ccc2c3c(n(C)c2c1)[C@H](CO)N(S(C)(=O)=O)CC31CCN(C(=O)C2CCC2)CC1	0	nt	nt	0	2
COCCCN=C1NN=C(c2cc(C)n(Cc3ccccc3Cl)c2C)CS1	43*	2	11	-1	-2
Fc1cccc(Nc2ncnc3sccc23)c1	0	1	14	-6	-5
C[C@@H]1CCCCO[C@H](CN(C)C(=O)Cc2ccccc2)[C@H](C)CN([C@@H](C)CO)C(=O)c2cc(NC(=O)c3ccccc3)ccc2O1	0	2	4	6	-1
Cc1cc(=O)[nH]c(N/N=C/c2c(C)nn(-c3ccccc3)c2Cl)n1	0	9	6	16*	3
OCCC1CN(Cc2nc3c(s2)CCCC3)CCN1CCc1ccccc1 (stereo not given)	44*	10	nt	2	-6
Cc1ccc(S(=O)(=O)N(C)C[C@H]2OCCCC[C@@H](C)Oc3ccc(NS(=O)(=O)c4ccc(Cl)cc4)cc3C(=O)N([C@@H](C)CO)C[C@@H]2C)cc1	0	9	-4	21*	1
NCCNc1ccc2nnnn2n1	43*	4	5	-2	2
CCCCC(CC(O)COCC(C)C)C(=O)NN (stereo not given)	1	9	nt	3	2
C[C@@H]1CN([C@H](C)CO)C(=O)c2cc(C3=CCCCC3)cnc2O[C@H]1CN(C)S(C)(=O)=O	nt	nt	-19	nt	nt
CCC(=O)N(C)C[C@H]1Oc2cc(C3=CCCCC3)ccc2S(=O)(=O)N([C@@H](C)CO)C[C@@H]1C	nt	nt	-11	nt	nt
COc1ccc2c(c1OC)C(=O)O[C@@H]2[C@H]1c2c(cc3c(c2OC)OCO3)CCN1C	0	nt	0	-10	-3
O=[N+]([O-])c1cccc(-c2csc(Nc3ccccc3)n2)c1	1	3	-4	-1	-1
COc1ccc(S(=O)(=O)Nc2ccc3c(c2)C(=O)N([C@@H](C)CO)C[C@@H](C)[C@H](CN(C)Cc2ccc(Oc4ccccc4)cc2)O3)cc1	-1	nt	-1	25*	-3
CN(CC(=O)Nc1cccc(Cl)c1)S(=O)(=O)c1ccc2c(c1)n(C)c(=O)c(=O)n2C	0	4	-2	33*	-3
COc1ccccc1NC(=O)N1CCN(c2ccc(F)cc2)CC1	nt	-6	-2	nt	nt
C[C@@H]1CN([C@@H](C)CO)C(=O)c2cccc(NC(=O)C3CCCCC3)c2O[C@@H]1CN(C)CC1CC1	0	nt	3	13	0
C[C@H]1CN([C@@H](C)CO)C(=O)c2cc(NS(=O)(=O)c3cccs3)ccc2O[C@@H]1CN(C)S(=O)(=O)c1ccc(F)cc1	0	nt	2	2	-7
COC(=O)c1c(C)nc(C)c(C(=O)OC)c1-c1ccc(OC)cc1	0	6	nt	-4	nt
COc1ccc(C2=NN(C(=O)CSc3nnc(C)n3C)C(c3ccco3)C2)cc1 (stereo not given)	43*	3	nt	6	4
C[N+]1(CCOC(=O)C2(c3ccccc3)CCCC2)CCCCC1	0	-4	nt	9	67*
Cc1cc(-c2ccccc2)[nH]c(=O)c1C#N	43*	4	nt	0	2
SMILES	FGF22 binding	FN deposition inh	PGC1a acetyl inh	SIRT5 inh	ERAP1 inh
CC(=O)C1=C(O)C(=Cc2ccccc2)OC1=O	0	-6	nt	20*	-5
COc1ccc(-c2noc(CN3CCC(Cc4ccccc4)CC3)n2)cc1	0	nt	-3	-8	1
COc1ccc(S(=O)(=O)N(C)C[C@H]2Oc3c(NC(=O)NC4CCCCC4)cccc3C(=O)N([C@@H](C)CO)C[C@H]2C)cc1	0	-9	-12	12	-1
Cc1cc(Cl)ccc1NC(=O)COC(=O)c1nc2nccc(C)n2n1	43*	0	-5	-6	0
Cc1cccc(C(C)C)c1NC(=O)CN(C)Cc1cccc(F)c1	43*	2	-16	-3	0
Cc1c(C(=O)O)cccc1-n1c(C)cc(/C=N/Nc2ccc([N+](=O)[O-])cn2)c1C	nt	4	-1	16*	14
CC(C(=O)O)N(C(=O)c1ccccc1)c1ccc(F)cc1 (stereo not given)	0	1	6	26*	-1
Cc1noc(C)c1S(=O)(=O)N(C)C[C@H]1OCCCC[C@@H](C)Oc2ccc(NC(=O)CCCN(C)C)cc2C(=O)N([C@@H](C)CO)C[C@H]1C	-1	nt	20	-4	-3
COC(=O)[C@]12CCCCC=C1N(Cc1ccccc1)C(=O)[C@H](CC(=O)NCc1cccc(C(F)(F)F)c1)C2	0	nt	nt	1	nt
COc1ccc(NC(=O)Nc2ccc3c(c2)CC(=O)N([C@H](C)CO)C[C@@H](C)[C@@H](CN(C)S(=O)(=O)c2cccs2)O3)cc1	-1	1	10	12	0
Cc1ccc(SCC(=O)OCC(=O)NCCC2=CCCCC2)cc1	0	3	nt	1	-2
C[C@@H]1CCCCO[C@H](CN(C)S(=O)(=O)c2cccs2)[C@@H](C)CN([C@H](C)CO)C(=O)c2cc(NC(=O)Nc3ccc4c(c3)OCO4)ccc2O1	0	nt	-4	-1	4
COc1ccc(-c2ccc([C@H]3[C@@H](CO)N4CCCCN(C(=O)c5ccc6c(c5)OCO6)C[C@@H]34)cc2)cc1	0	nt	-9	0	-2
COc1ccc(/C=C\c2cc(OC)c(OC)cc2CC[N+](C)(C)C)cc1OC	0	-3	-8	2	99*
CSc1ccccc1C(=O)C1CCCN(Cc2cnn(-c3ccccc3)c2)C1 (stereo not given)	43*	-3	nt	3	-4
Cc1ccc(C(=O)OCC(=O)N2CCC(c3ccccc3)=N2)c(C)c1	nt	-5	6	0	-1
C[C@@H]1CN([C@@H](C)CO)S(=O)(=O)c2ccc(C#Cc3ccc(F)cc3)cc2O[C@@H]1CN(C)C(=O)NC1CCCCC1	0	12	21	16*	2
COc1cc2c(cc1OC)C(c1ccc3c(c1)OCO3)CC(=O)N2 (stereo not given)	0	nt	7	-17	-4
COc1ccc(S(=O)(=O)N(C)C[C@@H]2Oc3ccc(NS(=O)(=O)c4c(C)noc4C)cc3C(=O)N([C@@H](C)CO)C[C@H]2C)cc1	0	-3	-9	6	4
O=C(CCCN1C(=O)/C(=C/c2ccco2)SC1=S)Nc1ccccc1C(=O)O	nt	-2	nt	27*	12
O=C(O)C1Cn2c(nc3c(c2=O)C2(CCCC2)Cc2ccccc2-3)S1 (stereo not given)	43*	9	1	2	10
